# Experimental data as given in PubChem BioAssay AID624038 (The Scripps Research Institute Molecular Screening Center, 2012).
# Hit rate of the full screen: of about 360,000 compounds, about 1,100 (0.31%) were called active. The full list was thinned out, with actives kept by preference. Unmarked numbers belong to inactive results.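 How the source made its calls: active means activation above the run cutoff, the mean activation of all test compounds plus 3 SD (cut at about 18% in these data); inactive means the rest.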
# Target: Muscarinic acetylcholine receptor M5 (Homo sapiens) (UniProt P08912)
# Sequence (P08912 whole entry, looked up): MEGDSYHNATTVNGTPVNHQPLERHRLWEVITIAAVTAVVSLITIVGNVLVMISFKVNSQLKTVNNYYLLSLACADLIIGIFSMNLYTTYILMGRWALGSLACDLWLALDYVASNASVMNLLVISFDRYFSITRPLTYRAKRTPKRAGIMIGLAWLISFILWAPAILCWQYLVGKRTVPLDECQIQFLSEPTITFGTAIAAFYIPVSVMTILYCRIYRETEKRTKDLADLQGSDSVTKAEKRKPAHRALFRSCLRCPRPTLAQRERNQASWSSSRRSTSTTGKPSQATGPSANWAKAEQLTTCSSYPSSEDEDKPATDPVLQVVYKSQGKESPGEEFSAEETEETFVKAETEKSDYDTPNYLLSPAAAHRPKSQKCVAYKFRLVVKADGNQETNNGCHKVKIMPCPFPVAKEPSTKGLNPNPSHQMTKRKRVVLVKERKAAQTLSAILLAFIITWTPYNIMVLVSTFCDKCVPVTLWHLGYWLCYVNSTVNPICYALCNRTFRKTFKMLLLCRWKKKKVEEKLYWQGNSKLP
# Test: human M5 muscarinic receptor positive allosteric modulators, primary screen, CHO-K1 cells, Fluo-8 calcium fluorescence (AID 624038)
# Conditions: CHO-K1 hM5, Fluo-8 calcium, ACh EC20 PAM; at 3 µM; active compounds read high; 0% = ACh EC20, 100% = ACh EC100
# Procedure, shortened: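 system = human M5 receptor in CHO-K1 cells | reagent = EC20 acetylcholine as agonist stimulus | compound dosing = single-point, 3 µM nominal | incubation = Fluo-8 loading 80 min at 37 °C plus 30 min room temperature | detection = Fluo-8 calcium dye fluorescence, kinetic read | benchmarks = low control EC20 acetylcholine (0%), high control EC100 acetylcholine (100%)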
row,Structure (SMILES),activation
1,CC(C)(C)OC(=O)C[C@@H]1C/C=C\C[C@@H](CC(=O)N[C@H](CO)Cc2ccccc2)C(=O)NCCOC1=O,-2.01%
2,CC(NCc1cccs1)C(=O)Nc1cc(Cl)cc(Cl)c1 (configuration not stated),-6.98%
3,CCOC(=O)/C(=N\Nc1ccccc1Cl)N(C)C1CCS(=O)(=O)C1 (configuration not stated),-8.17%
4,O=C(c1ccc(Br)o1)N1CCN(CCOc2ccccc2)CC1,4.96%
5,Cc1ccc(C(c2sc3nc(C)nn3c2O)N2CCN(c3ccc(F)cc3)CC2)cc1 (configuration not stated),42.2% (active)
6,Cn1ncc2c(Nc3cccc4ccccc34)ncnc21,43.5% (active)
7,CCN(CC)C(=O)CSc1nnc(CNc2ccc(F)cc2)n1Cc1ccco1,26.3% (active)
8,O=C(NNS(=O)(=O)c1ccc(F)cc1)c1cnccn1,-12.5%
9,Cn1ncc(Br)c1C(=O)NC1CCCC1,36.9% (active)
10,CCC(C)(C)n1nnnc1C(c1ccc(OC)c(OC)c1)N1CCN(C(=O)c2ccco2)CC1 (configuration not stated),4.04%
11,CCOc1ccc(NC(=O)CN(C)C(=O)CCSc2ccc(F)cc2)cc1OCC,-1.87%
12,CCCc1ccc(C(=O)[C@@H]2[C@@H](C(C)=O)N3c4ccc(F)cc4C=C[C@@H]3[C@@]23C(=O)Nc2ccccc23)cc1,25.3% (active)
13,Cc1nn(Cc2ccc(F)cc2)c(C)c1NC(=O)c1cccnc1Cl,24.4% (active)
14,CCOC(=O)CC1(NC(=O)c2cc(COc3cncc(Cl)c3)on2)CCCCC1,-12.1%
15,Cc1ccc(NC(=O)N2CCSc3ccccc32)cc1,-6.2%
16,COc1ccc(C(=O)NC2CCN(C(=O)Nc3ccc(F)cc3)CC2)cc1,1.29%
17,Oc1c(C(c2ccco2)N2CCC3(CC2)OCCO3)sc2ncnn12 (configuration not stated),-1.05%
18,Cc1cc(C(=O)OCC(=O)Nc2nccs2)c2ccccc2n1,-1.11%
19,COc1ccc(N2CCN(CCCNC(=O)C3CCN(S(=O)(=O)N4CCOCC4)CC3)CC2)cc1,-0.18%
20,CCCNCc1cc(OCC)c(OCC(=O)Nc2ccccc2)cc1Br,-3.11%
21,COc1ccc(NC(=O)CNC(=O)Cn2ccc3ccccc3c2=O)c(OC)c1,0.07%
22,CCOC(=O)c1c(NC(=O)NC(C)(C)C)sc2c1CCN(C)C2,-2.43%
23,CN(C(=O)COC(=O)c1cc(-c2ccco2)nc2ccccc12)C1CCS(=O)(=O)C1 (configuration not stated),2.3%

row,Structure (SMILES),activation
1,CCCCCCCCCCCCN1C(=O)CSC1c1cccnc1 (configuration not stated),22.7% (active)
2,O=C(COC(=O)c1ccco1)Nc1ccc(Cl)cn1,4.61%
3,O=C(/C=C/c1c(Cl)cccc1Cl)NCc1ccccc1,0.05%
4,CC(NC(=O)C(=O)N/N=C/c1ccc(Cl)cc1)c1ccccc1 (configuration not stated),-5.3%
5,Cc1ccc(NC(=O)Cn2cnc3c(OCc4ccccc4)ncnc32)cc1C,1.1%
6,CCOc1ccccc1NC(=O)NC1CCCCCCC1,-0.6%
7,CCOC(=O)C1=C(C)OC(N)=C(C#N)C1c1cncc(-c2ccc(F)cc2)c1 (configuration not stated),-7.72%
8,COc1cccc(N(CC(=O)NC2CCCCCC2)S(=O)(=O)c2ccccc2)c1,-3.45%
9,Cc1c(Cl)cccc1NC(=O)CC1SC(=NCC2CCCO2)NC1=O (configuration not stated),-3.09%
10,O=S(=O)(NCCc1ccccc1)c1ccccc1,20.4% (active)
11,CCCc1nc(N)nc2c1C(=O)CC(C)(C)C2,3.62%
12,CCOC(=O)N1CCC(NC(=O)C(C)n2c3ccccc3c3cnn(C)c(=O)c32)CC1 (configuration not stated),-5.66%
13,CCOC(=O)CNC(=O)/C=C/c1c(Cl)cccc1Cl,20.4% (active)
14,CCCc1nc(-c2cc3cc(C)ccc3[nH]c2=O)no1,25% (active)
15,COc1ccc(NC(=O)CSc2nnc(-c3ccccc3F)n2C2CC2)cc1S(N)(=O)=O,4.72%
16,CC(=O)Nc1ccc(S(=O)(=O)NCCc2ccccc2)cc1,-2.74%
17,Cc1nc(Nc2ccccc2C)c2cnn(C)c2n1,-2.69%
18,CCN(Cc1nc2ccccc2c(=O)[nH]1)Cc1cc(=O)oc2cc(C)c(C)cc12,-12.3%
19,CC(NC(=O)C(=O)Nc1nccs1)c1ccccc1 (configuration not stated),20.9% (active)
20,CCc1ccc(N(CC)c2ncnc3nc[nH]c23)cc1,-3.31%
21,Cc1cc(N/N=C\c2ccc(Br)cc2)nc(-n2nc(C)cc2C)n1,20.4% (active)
22,O=C(NC1CCN(C(=S)NCc2ccco2)CC1)c1ccc(F)cc1,-4.46%
23,C=CCN1C(=O)C(O)(CC(=O)c2ccccn2)c2ccccc21 (configuration not stated),0.57%

row,Structure (SMILES),activation
1,COc1ccc(/C=C(/NC(=O)c2ccco2)C(=O)Nc2ccc(C(C)=O)cc2)cc1,5.57%
2,CCCCOP(=O)(c1ccc(N(C)C)cc1)C(O)c1cc(OC)ccc1OC (configuration not stated),4.18%
3,COc1ccc(CN(C(=O)c2cccs2)c2nccs2)cc1OC,-13.5%
4,Cc1cc(-n2cnc(-c3cn(C)nc3C)n2)no1,-0.03%
5,Cc1nc2sc(C(c3ccco3)N3CCOCC3)c(O)n2n1 (configuration not stated),20.1% (active)
6,COc1ccc(CCNS(=O)(=O)c2ccc(C(=O)NCc3ccco3)cc2)cc1OC,1.67%
7,Cc1ccc(S(=O)(=O)N(C)C)cc1NC(=O)COC(=O)/C=C/c1cccs1,1.46%
8,C=CCN1C(=O)C(O)(CC(=O)c2ccc(Cl)cc2)c2ccccc21 (configuration not stated),12.2%
9,COc1ccc(OC)c(S(=O)(=O)Nc2c(C)nn(C)c2C)c1,18.8% (active)
10,CCC1CCCCN1CCNS(=O)(=O)c1ccc2c(c1)CCN2C(C)=O (configuration not stated),2.47%
11,Cc1cc(C)c(OCCN2CC(C)OC(C)C2)c(Br)c1 (configuration not stated),23.1% (active)
12,COc1ccc(C2=NN(C(=O)CSc3nnnn3C)C(c3ccco3)C2)cc1 (configuration not stated),8.48%
13,O=C(CC1(O)C(=O)N(CN2CCOCC2)c2ccccc21)c1ccccc1 (configuration not stated),37.4% (active)
14,Cc1cccc(OCC(=O)OCC(=O)Nc2ccc(Cl)cn2)c1,5.11%
15,Cc1ccc(C(=O)OC2=CC(=O)CC(C)(C)C2)cc1,0.4%
16,CC(C)(C)C1CCC(OC(=O)CCC(=O)Nc2ccccc2)CC1 (configuration not stated),-2.13%
17,O=C(NNS(=O)(=O)c1c(F)cc(F)c(Cl)c1F)C12CC3CC(CC(C3)C1)C2,-0.38%
18,CCc1nc2ccc(C(=O)N3CCC(O)(Cc4ccccc4)CC3)cn2c1N(C)C(=O)Cc1ccccc1,1.27%
19,COc1cc(CNCc2ccc3c(c2)OCO3)c([N+](=O)[O-])cc1OC,-5.12%
20,COC(=O)c1ccc(C)c(NC(=O)C2CC(=O)N(C3CCCC(C)C3C)C2)c1 (configuration not stated),0.01%
21,CC(C)Oc1ccc(CN2CCC(n3nccc3NC(=O)c3cccnc3)CC2)cc1,0.11%
22,CN1C2CCC1CC(NC(=O)c1ccc([N+](=O)[O-])cc1)C2 (configuration not stated),0.81%
23,O=C(COC(=O)CNC(=O)c1ccccc1F)NCC(F)(F)F,16.4%

row,Structure (SMILES),activation
1,Cc1cc(C)cc(C(=O)N2CCN=C2SCc2ccc([N+](=O)[O-])cc2)c1,-5.65%
2,Cc1cc(C)n(-c2nnc(N3CCN(c4ccccc4)CC3)nn2)n1,-0.36%
3,Cc1ccc(C(c2sc3nc(C)nn3c2O)N2CCN(c3ccccc3)CC2)cc1 (configuration not stated),5.14%
4,COC(=O)c1ccc(NC(=O)C23CC4CC(C2)CC(n2cnc(Cl)n2)(C4)C3)cc1,3.27%
5,O=C(O)C(CCc1ccccn1)c1ccccc1 (configuration not stated),19.2% (active)
6,CCN(CC)c1ccc(C2C3CCCCC3(O)CCN2CC(=O)Nc2ccccc2)cc1 (configuration not stated),-6.54%
7,COc1ccc(OC)c(S(=O)(=O)NCCC(C)C)c1,3.29%
8,O=c1c2cc(-c3ccccc3)sc2nc2n1N=C(c1cccs1)CS2,9.65%
9,Cc1nn(C)c(C(=O)NNC(=S)NC2CCCCC2)c1Cl,-3.58%
10,CC(C)Cn1cc(-c2cncc3nccn23)cn1,-3.57%
11,CCOC(=O)c1cnc(-n2nc(C)cc2C)nc1NNc1cc(C)nc(-c2ccccc2)n1,0.83%
12,CCOC(=O)[C@H]1Nc2ccc(Cl)cc2[C@@H]2[C@H]1C1CC(c3ccccc31)N2C(=O)OCc1ccccc1 (some centres not stated),-15.8%
13,COc1cc(C2C3=C(CCCC3=O)OC3=C2C(=O)CCC3)ccc1OCC(=O)Nc1ccccc1,-5.18%
14,CN(Cc1ccccc1)C(=O)C(=O)c1cn(CC(=O)N2CCCC2)c2ccccc12,-2.13%
15,CC1(C)CC(=O)C(C=NCCN2CCN(C(=S)Nc3cccc(Cl)c3)CC2)=C(O)C1,0.98%
16,CCOc1ccc(C(=O)NC2CCN(S(=O)(=O)CC)CC2)cc1,11.7%
17,CCOC(=O)C(C)N(c1ccccc1Cl)S(C)(=O)=O (configuration not stated),4.74%
18,CC(=O)Nc1ccc(N2C(=O)C3C4C=CC(CC4)C3C2=O)cc1 (configuration not stated),3.09%
19,Nc1c(-c2ccc(F)cc2)cnn1C1CCS(=O)(=O)C1 (configuration not stated),0.13%
20,O=C(NCc1nnc(SCC(=O)N2CCCc3ccccc32)o1)c1ccccc1F,22.5% (active)
21,C=CCn1c(=S)[nH]c2scc(-c3ccco3)c2c1=O,-1.04%
22,CCOC(=O)c1c(NC(=O)c2cccs2)sc(C)c1C,27.8% (active)
23,COC(=O)c1ccc(CN2CCC(CO)(Cc3ccc(OC)cc3)CC2)cc1,-13.3%
